ChEMBL document CHEMBL4052661, “Structure Based Design of N-(3-((1H-Pyrazolo[3,4-b]pyridin-5-yl)ethynyl)benzenesulfonamides as Selective Leucine-Zipper and Sterile-α Motif Kinase (ZAK) Inhibitors” (J Med Chem, 2017)
Each block holds one molecule with its values, some of them ahead of it.

Legend:
[1] = molecular target: T1, Serine/threonine-protein kinase B-raf (Homo sapiens, UniProt P15056, V600E); test: Inhibition of recombinant human B-RAF V600E mutant using Ser/Thr3 as substrate after 1 hr by FRET-based Z'-Lyte assay
[2] = molecular target: Serine/threonine-protein kinase B-raf (Homo sapiens, UniProt P15056); test: Inhibition of wild type GST-tagged recombinant human full-length B-RAF expressed in baculovirus expression system using Ser/Thr3 as substrate after 1 hr by FRET-based Z'-Lyte assay
Summary of the method: (§1)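 Z'-Lyte FRET assay with Ser/Thr3 peptide in kinase buffer; the final reaction held 0.002 ng B-Raf for wild type. Incubated 1 h at room temperature, then 1 h development to cleave nonphosphorylated peptide, then stop reagent. Means of 3 independent experiments.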

[3] = molecular target: T2, Mitogen-activated protein kinase kinase kinase 20 (Homo sapiens, UniProt Q9NYL2); test: Inhibition of N-terminal GST-tagged recombinant human full-length ZAK expressed in baculovirus infected Sf9 insect cells using MBP as substrate after 30 mins by ADP-Glo assay
Summary of the method: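 ZAK activity by ADP-Glo luminescence with MBP as substrate, ATP and serially diluted compound. Reaction started by adding ATP and run 30 min at room temperature. ADP-Glo reagent was added to stop it (40 min), then detection reagent for 30 min before reading luminescence. Curves fitted; each experiment repeated at least 3 times.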
Target sequence in this assay (Q9NYL2 whole entry): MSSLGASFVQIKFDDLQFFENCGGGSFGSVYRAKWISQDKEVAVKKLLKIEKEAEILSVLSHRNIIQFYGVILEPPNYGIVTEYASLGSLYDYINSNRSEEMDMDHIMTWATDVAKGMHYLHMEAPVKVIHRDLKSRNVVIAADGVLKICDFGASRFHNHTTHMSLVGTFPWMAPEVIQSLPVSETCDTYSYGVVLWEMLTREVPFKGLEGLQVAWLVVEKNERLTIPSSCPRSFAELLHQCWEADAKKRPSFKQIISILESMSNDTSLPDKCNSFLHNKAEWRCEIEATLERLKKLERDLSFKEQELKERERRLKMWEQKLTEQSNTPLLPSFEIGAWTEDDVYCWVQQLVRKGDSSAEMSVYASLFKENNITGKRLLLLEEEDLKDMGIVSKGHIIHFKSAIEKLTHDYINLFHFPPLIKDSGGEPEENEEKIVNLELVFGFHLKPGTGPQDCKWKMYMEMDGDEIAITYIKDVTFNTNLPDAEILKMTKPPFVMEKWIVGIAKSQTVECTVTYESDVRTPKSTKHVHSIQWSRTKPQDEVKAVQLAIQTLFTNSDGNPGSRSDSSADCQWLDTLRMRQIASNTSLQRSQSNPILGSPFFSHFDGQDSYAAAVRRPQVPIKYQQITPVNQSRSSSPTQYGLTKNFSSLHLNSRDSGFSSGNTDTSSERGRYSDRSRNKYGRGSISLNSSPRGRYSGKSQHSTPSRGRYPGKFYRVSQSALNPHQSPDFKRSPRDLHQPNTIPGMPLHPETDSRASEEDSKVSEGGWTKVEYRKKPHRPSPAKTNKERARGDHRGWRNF

[4] = molecular target: Mast/stem cell growth factor receptor Kit (Homo sapiens, UniProt P10721, L576P); test: Binding affinity to partial length human KIT L576P mutant expressed in Escherichia coli BL21 by active-site-dependent competition assay
Summary of the method: (§2)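 Active-site-dependent competition binding (KINOMEscan) run by an outside service across a panel of 468 kinases (403 nonmutated, 65 mutated); reported as binding constant Kd.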

[5] = molecular target: T2, Mitogen-activated protein kinase kinase kinase 20; test: Binding affinity to partial length human ZAK expressed in Escherichia coli BL21 by active-site-dependent competition assay; summary of the method: as §2
Target sequence in this assay (Q9NYL2 whole entry): as above

Rattus norvegicus [6] = test: AUC (0 to infinity) in Sprague-Dawley rat at 10 mg/kg, po by HPLC/MS analysis; assay type: ADME, organism-based; parameters: dose 10 mg/kg, time infinity, route oral; conditions: in vivo
Summary of the method: (§3)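 Sprague-Dawley rats given a single oral dose of 10 mg/kg; plasma exposure (AUC), half-life and oral bioavailability derived.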

Aurora kinase B [7] = molecular target: T3, Aurora kinase B (Homo sapiens, UniProt Q96GD4); test: Binding affinity to partial length human AURKB expressed in HEK293 cells by active-site-dependent competition assay; assay type: cell-based; summary of the method: as §2
Rattus norvegicus [8] = test: Inhibition of myocardial hypertrophy in spontaneous hypertensive WKY rat model assessed as decrease in left ventricular mass at systole at 10 to 20 mg/kg, po administered for 4 continuous weeks relative to control; assay type: functional
Summary of the method: (§4)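 Spontaneously hypertensive rats randomized into 3 groups given oral 0, 10 or 20 mg/kg/day for 4 continuous weeks; normotensive Wistar-Kyoto rats as reference; n = 6 per group. After sacrifice, left ventricles were collected to measure mass at diastole and systole; heart sections stained with hematoxylin and eosin for cardiomyocyte arrangement.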

[9] = Oral bioavailability in Sprague-Dawley rat at 10 mg/kg by HPLC/MS analysis; assay type: ADME, organism-based; conditions: in vivo; summary of the method: as §3
Aurora kinase B [10] = molecular target: T3, Aurora kinase B; test: Inhibition of partial length human AURKB expressed in HEK293 cells assessed as remaining activity at 1 uM after 1 hr by KINOMEscan method; assay type: cell-based
Summary of the method: (§5)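 Active-site-dependent competition binding screen run by an outside provider across a 468-kinase panel (403 nonmutated, 65 mutated kinases).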

[11] = molecular target: T4, Dual specificity mitogen-activated protein kinase kinase 5 (Homo sapiens) (UniProt Q13163); test: Inhibition of partial length human MEK5 expressed in HEK293 cells assessed as remaining activity at 1 uM after 1 hr by KINOMEscan method; assay type: cell-based; summary of the method: as §5
T4 sequence (whole entry): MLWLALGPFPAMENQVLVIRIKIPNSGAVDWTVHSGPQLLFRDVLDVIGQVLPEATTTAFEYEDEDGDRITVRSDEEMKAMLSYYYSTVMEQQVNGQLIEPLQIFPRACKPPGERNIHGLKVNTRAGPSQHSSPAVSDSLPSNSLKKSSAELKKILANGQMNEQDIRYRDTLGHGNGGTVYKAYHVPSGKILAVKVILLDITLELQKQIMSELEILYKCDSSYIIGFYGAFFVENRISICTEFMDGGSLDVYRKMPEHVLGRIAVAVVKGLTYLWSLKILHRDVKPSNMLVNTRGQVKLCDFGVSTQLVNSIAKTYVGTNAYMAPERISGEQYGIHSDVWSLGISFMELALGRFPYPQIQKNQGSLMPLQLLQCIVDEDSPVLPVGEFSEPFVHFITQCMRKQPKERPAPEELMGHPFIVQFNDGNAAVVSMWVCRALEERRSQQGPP

[12] = tested on: Mast/stem cell growth factor receptor Kit (Homo sapiens), P10721 [L576P]; test: Inhibition of partial length human KIT L576P mutant expressed in Escherichia coli BL21 assessed as remaining activity at 1 uM after 1 hr by KINOMEscan method; summary of the method: as §5
Rattus norvegicus [13] = test: Inhibition of myocardial hypertrophy in spontaneous hypertensive WKY rat model assessed as left ventricular mass at diastole at 20 mg/kg, po administered for 4 continuous weeks (reference value: 1.2 +/- 0.052 g); assay type: functional; summary of the method: as §4
[14] = molecular target: T5, Mast/stem cell growth factor receptor Kit (Homo sapiens, UniProt P10721); test: Inhibition of partial length human KIT expressed in Escherichia coli BL21 assessed as remaining activity at 1 uM after 1 hr by KINOMEscan method; summary of the method: as §5
[15] = molecular target: T6, Tyrosine-protein kinase FRK (Homo sapiens, UniProt P42685); test: Binding affinity to partial length human FRK expressed in Escherichia coli BL21 by active-site-dependent competition assay; summary of the method: as §2
[16] = molecular target: T7, Serine/threonine-protein kinase SIK1 (Homo sapiens, UniProt P57059); test: Binding affinity to partial length human SIK expressed in Escherichia coli BL21 by active-site-dependent competition assay; summary of the method: as §2
Rattus norvegicus [17] = organism: Rattus norvegicus; test: Inhibition of ZAK in Ang-2-induced rat H9c2 cells assessed as decrease in p38 phosphorylation by Western blot analysis
[18] = molecular target: Mast/stem cell growth factor receptor Kit (Homo sapiens, UniProt P10721, V559D); test: Binding affinity to partial length human KIT V559D mutant expressed in Escherichia coli BL21 by active-site-dependent competition assay; summary of the method: as §2
[19] = molecular target: T8, Tyrosine-protein kinase Srms (Homo sapiens, UniProt Q9H3Y6); test: Inhibition of partial length human SRMS expressed in HEK293 cells assessed as remaining activity at 1 uM after 1 hr by KINOMEscan method; assay type: cell-based; summary of the method: as §5
[20] = molecular target: T2, Mitogen-activated protein kinase kinase kinase 20; test: Inhibition of partial length human ZAK expressed in Escherichia coli BL21 assessed as remaining activity at 1 uM after 1 hr by KINOMEscan method; summary of the method: as §5
Rattus norvegicus [21] = organism: Rattus norvegicus; test: Inhibition of ZAK in Ang-2-induced rat H9c2 cells assessed as decrease in JNK phosphorylation by Western blot analysis
[22] = tested on: Mast/stem cell growth factor receptor Kit (Homo sapiens), P10721 [V559D]; test: Inhibition of partial length human KIT V559D mutant expressed in Escherichia coli BL21 assessed as remaining activity at 1 uM after 1 hr by KINOMEscan method; summary of the method: as §5
Rattus norvegicus [23] = test: Inhibition of myocardial hypertrophy in po dosed spontaneous hypertensive WKY rat model assessed as decrease in left ventricular mass at systole administered for 4 continuous weeks; assay type: functional, organism-based; summary of the method: as §4
[24] = molecular target: T7, Serine/threonine-protein kinase SIK1; test: Inhibition of partial length human SIK expressed in Escherichia coli BL21 assessed as remaining activity at 1 uM after 1 hr by KINOMEscan method; summary of the method: as §5
Rattus norvegicus [25] = test: Inhibition of myocardial hypertrophy in po dosed spontaneous hypertensive WKY rat model assessed as restoration of cardiomyocyte disarrangement to normal phenomena administered for 4 continuous weeks by Hematoxylin and eosin staining-based light microscopic method; assay type: functional, organism-based; summary of the method: as §4
Rattus norvegicus [26] = test: Inhibition of myocardial hypertrophy in po dosed spontaneous hypertensive WKY rat model assessed as decrease in JNK phosphorylation administered for 4 continuous weeks by Western blot method; assay type: functional, organism-based
Summary of the method: (§6)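 Spontaneously hypertensive rats given oral 0, 10 or 20 mg/kg/day for 4 continuous weeks alongside normotensive Wistar-Kyoto controls; left ventricles harvested after sacrifice for Western blot analysis.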

Rattus norvegicus [27] = test: Inhibition of myocardial hypertrophy in po dosed spontaneous hypertensive WKY rat model assessed as downregulation of BNP levels administered for 4 continuous weeks by Western blot method; assay type: functional, organism-based; summary of the method: as §6
[28] = molecular target: T1, Serine/threonine-protein kinase B-raf; test: Inhibition of partial length human BRAF V600E mutant expressed in HEK293 cells using Ser/Thr3 as substrate after 1 hr by FRET-based Z'-Lyte assay
Summary of the method: as §1, with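 “reagent. Controls: phosphopeptide for 100% phosphorylation, buffer instead of ATP for 100% inhibition, DMSO vehicle for 0% inhibition.” for “reagent.”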

[29] = molecular target: T5, Mast/stem cell growth factor receptor Kit; test: Binding affinity to partial length human KIT expressed in Escherichia coli BL21 by active-site-dependent competition assay; summary of the method: as §2
[30] = molecular target: T6, Tyrosine-protein kinase FRK; test: Inhibition of partial length human FRK expressed in Escherichia coli BL21 assessed as remaining activity at 1 uM after 1 hr by KINOMEscan method; summary of the method: as §5
[31] = Protein binding in mouse plasma at 1 uM after 4 hrs by equilibrium dialysis method; assay type: ADME, cell-free; conditions: read-out: PPB (converted)
[32] = molecular target: T1, Serine/threonine-protein kinase B-raf; test: Binding affinity to partial length human BRAF V600E mutant expressed in HEK293 cells by active-site-dependent competition assay; assay type: cell-based; summary of the method: as §2
Rattus norvegicus [33] = organism: Rattus norvegicus; test: Inhibition of ZAK in Ang-2-induced rat H9c2 cells assessed as downregulation of BNP levels by Western blot analysis
[34] = molecular target: T9, Dual specificity mitogen-activated protein kinase kinase 5 (Homo sapiens, UniProt Q13163); test: Binding affinity to partial length human MEK5 expressed in HEK293 cells by active-site-dependent competition assay; assay type: cell-based; summary of the method: as §2
T9 sequence (Q13163 whole entry): T4 sequence (whole entry)

[35] = Half life in Sprague-Dawley rat at 10 mg/kg, po by HPLC/MS analysis; assay type: ADME, organism-based; conditions: in vivo; summary of the method: as §3
Rattus norvegicus [36] = test: Inhibition of myocardial hypertrophy in po dosed spontaneous hypertensive WKY rat model assessed as decrease in p38 phosphorylation administered for 4 continuous weeks by Western blot method; assay type: functional, organism-based; summary of the method: as §6
[37] = molecular target: T8, Tyrosine-protein kinase Srms; test: Binding affinity to partial length human SRMS expressed in HEK293 cells by active-site-dependent competition assay; assay type: cell-based; summary of the method: as §2
[38] = tested on: Serine/threonine-protein kinase B-raf (Homo sapiens), P15056 [V600E]; test: Inhibition of partial length human BRAF V600E mutant expressed in HEK293 cells assessed as remaining activity at 1 uM after 1 hr by KINOMEscan method; assay type: cell-based; summary of the method: as §5
Rattus norvegicus [39] = test: Inhibition of myocardial hypertrophy in po dosed spontaneous hypertensive WKY rat model assessed as decrease in left ventricular mass at diastole administered for 4 continuous weeks; assay type: functional, organism-based; summary of the method: as §4

Chain of Serine/threonine-protein kinase B-raf (Homo sapiens, UniProt P15056) (P15056 whole entry): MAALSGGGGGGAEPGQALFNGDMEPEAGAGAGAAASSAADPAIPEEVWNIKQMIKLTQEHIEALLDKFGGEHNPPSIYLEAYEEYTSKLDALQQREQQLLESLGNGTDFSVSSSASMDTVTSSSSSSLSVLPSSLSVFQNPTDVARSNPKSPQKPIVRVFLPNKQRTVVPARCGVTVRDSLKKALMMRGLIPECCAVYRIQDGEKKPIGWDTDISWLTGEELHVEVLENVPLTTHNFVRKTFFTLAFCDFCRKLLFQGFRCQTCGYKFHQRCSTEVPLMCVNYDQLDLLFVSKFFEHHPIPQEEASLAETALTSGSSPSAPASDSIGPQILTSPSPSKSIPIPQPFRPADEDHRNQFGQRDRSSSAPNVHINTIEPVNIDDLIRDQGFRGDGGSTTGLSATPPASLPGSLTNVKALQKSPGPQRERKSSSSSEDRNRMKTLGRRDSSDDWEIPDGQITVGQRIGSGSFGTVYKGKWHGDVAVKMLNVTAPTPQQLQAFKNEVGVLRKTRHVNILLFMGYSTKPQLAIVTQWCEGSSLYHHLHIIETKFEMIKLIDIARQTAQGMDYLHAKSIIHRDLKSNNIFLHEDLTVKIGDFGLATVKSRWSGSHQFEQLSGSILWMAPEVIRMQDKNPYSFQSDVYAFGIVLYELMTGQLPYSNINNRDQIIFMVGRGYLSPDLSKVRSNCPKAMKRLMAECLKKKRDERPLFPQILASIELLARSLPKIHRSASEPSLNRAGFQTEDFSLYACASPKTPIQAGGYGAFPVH
T1 sequence (P15056 2-766 V600E limits assumed): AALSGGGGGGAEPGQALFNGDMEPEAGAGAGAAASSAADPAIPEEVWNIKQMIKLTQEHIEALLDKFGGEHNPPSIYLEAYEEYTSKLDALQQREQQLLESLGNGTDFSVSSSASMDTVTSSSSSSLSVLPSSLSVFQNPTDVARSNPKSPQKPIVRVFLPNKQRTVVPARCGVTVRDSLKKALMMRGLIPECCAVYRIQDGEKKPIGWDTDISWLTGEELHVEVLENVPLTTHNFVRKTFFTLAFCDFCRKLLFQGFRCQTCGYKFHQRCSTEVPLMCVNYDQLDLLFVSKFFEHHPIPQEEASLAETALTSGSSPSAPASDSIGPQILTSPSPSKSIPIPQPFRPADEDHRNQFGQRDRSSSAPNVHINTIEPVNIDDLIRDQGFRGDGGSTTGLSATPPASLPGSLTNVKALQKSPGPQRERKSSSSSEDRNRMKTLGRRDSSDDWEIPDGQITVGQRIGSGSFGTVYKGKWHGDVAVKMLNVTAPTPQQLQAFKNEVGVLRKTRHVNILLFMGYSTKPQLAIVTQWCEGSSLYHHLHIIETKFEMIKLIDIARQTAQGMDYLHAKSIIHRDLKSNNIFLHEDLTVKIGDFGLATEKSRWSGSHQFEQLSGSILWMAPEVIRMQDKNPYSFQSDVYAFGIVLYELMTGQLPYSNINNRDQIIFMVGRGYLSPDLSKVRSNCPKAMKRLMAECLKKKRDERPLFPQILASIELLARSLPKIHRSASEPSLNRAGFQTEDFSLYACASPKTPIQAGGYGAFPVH
T3 sequence (Q96GD4 whole entry): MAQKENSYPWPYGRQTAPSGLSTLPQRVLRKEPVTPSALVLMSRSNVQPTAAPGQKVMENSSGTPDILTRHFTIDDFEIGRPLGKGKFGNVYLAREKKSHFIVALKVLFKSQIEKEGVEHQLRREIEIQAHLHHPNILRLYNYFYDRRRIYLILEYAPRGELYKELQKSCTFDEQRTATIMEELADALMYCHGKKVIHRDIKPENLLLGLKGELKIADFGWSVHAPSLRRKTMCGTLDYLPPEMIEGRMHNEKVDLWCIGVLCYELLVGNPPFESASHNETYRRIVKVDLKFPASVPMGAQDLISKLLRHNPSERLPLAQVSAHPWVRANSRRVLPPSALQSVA
T5 sequence (P10721 whole entry): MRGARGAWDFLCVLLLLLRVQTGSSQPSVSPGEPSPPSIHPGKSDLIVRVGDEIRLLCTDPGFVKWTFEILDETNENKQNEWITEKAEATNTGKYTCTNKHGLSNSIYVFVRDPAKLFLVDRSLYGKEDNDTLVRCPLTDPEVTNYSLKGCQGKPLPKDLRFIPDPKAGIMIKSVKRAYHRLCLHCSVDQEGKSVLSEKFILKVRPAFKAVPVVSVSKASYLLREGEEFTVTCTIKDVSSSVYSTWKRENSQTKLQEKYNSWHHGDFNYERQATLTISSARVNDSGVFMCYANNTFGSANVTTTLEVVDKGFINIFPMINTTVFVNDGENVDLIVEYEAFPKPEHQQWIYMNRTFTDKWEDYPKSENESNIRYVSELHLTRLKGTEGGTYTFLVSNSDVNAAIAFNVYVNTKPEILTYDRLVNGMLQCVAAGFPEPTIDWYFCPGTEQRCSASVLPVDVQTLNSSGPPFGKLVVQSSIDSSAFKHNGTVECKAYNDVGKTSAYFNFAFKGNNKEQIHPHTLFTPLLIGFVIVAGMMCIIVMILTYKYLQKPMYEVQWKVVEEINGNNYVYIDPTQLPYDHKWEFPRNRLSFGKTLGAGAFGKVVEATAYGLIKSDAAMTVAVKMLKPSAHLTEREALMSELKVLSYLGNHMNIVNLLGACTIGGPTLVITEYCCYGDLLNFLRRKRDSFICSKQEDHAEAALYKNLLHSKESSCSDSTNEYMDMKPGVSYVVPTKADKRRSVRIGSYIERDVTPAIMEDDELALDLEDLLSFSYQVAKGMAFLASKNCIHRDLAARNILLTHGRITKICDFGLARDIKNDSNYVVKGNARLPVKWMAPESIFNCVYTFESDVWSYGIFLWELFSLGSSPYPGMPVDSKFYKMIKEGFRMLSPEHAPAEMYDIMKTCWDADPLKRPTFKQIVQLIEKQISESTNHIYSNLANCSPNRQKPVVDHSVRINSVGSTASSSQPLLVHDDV
T7 sequence (P57059 whole entry): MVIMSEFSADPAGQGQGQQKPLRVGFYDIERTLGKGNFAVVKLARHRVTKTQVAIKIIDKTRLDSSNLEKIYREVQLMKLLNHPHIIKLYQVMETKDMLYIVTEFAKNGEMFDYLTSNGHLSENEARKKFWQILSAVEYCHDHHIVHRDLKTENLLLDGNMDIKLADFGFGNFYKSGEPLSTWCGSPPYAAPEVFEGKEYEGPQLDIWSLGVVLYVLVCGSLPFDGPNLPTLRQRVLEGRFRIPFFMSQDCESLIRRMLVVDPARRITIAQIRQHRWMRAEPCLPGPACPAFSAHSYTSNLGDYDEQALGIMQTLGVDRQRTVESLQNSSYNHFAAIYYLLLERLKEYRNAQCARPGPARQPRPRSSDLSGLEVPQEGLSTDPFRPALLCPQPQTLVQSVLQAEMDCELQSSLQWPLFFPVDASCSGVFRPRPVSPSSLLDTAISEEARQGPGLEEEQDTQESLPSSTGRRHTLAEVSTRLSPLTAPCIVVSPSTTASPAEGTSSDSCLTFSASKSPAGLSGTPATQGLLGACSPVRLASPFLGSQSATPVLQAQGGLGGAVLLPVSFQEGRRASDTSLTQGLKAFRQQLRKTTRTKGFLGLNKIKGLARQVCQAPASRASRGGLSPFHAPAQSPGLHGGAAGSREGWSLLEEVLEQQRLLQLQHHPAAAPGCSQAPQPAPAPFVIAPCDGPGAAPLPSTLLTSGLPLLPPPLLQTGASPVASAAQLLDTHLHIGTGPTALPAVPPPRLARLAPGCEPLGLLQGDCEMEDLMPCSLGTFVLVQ
T6 sequence (P42685 whole entry): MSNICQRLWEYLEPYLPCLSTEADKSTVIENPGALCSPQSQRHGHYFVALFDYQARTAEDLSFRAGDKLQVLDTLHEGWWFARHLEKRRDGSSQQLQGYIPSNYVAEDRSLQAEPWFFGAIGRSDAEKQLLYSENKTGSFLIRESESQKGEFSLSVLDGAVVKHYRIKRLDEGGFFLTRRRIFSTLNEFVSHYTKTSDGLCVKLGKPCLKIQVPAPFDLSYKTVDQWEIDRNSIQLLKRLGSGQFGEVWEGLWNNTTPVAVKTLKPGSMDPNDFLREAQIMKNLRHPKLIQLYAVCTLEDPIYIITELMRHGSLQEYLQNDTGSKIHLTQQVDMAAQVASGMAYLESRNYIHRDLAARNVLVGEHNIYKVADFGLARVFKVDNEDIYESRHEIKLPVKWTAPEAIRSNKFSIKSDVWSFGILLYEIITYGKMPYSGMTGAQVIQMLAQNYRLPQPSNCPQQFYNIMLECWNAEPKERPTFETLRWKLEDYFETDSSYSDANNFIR
Chain of Mast/stem cell growth factor receptor Kit (Homo sapiens), P10721 [L576P] (P10721 whole entry L576P): as the sequence (P10721 whole entry) above, with L576P counted along it
Chain of Mast/stem cell growth factor receptor Kit (Homo sapiens), P10721 [V559D] (P10721 whole entry V559D): as the sequence (P10721 whole entry) above, with V559D counted along it

IC50 [1]: > 7000 nM | IC50 [2]: > 1000 nM | IC50 [3]: 7.5 nM
Structure (SMILES): COc1cccc(S(=O)(=O)Nc2ccc(F)c(C#Cc3cnc4[nH]nc(OC)c4c3)c2F)c1

IC50 [1]: > 10000 nM | IC50 [2]: > 10000 nM | IC50 [3]: 144 nM
Structure (SMILES): O=S(=O)(Nc1ccc(F)c(C#Cc2cnc3[nH]nc(OC4CCCC4)c3c2)c1F)c1cccc(Cl)c1

IC50 [1]: 169 nM | IC50 [2]: > 10000 nM | IC50 [3]: 19.2 nM
Structure (SMILES): COc1n[nH]c2ncc(C#Cc3c(F)ccc(NS(=O)(=O)c4ccccc4)c3F)cc12

Kd [4]: 210 nM | Kd [5]: 2.7 nM | AUC (Rattus norvegicus [6]): 253794 µg/L/h | Kd (Aurora kinase B [7]): 64 nM | bioavailability [9]: 20% | Activity (Aurora kinase B [10]): 2.4% | Activity [11]: 0.9% | Activity [12]: 5.5% | Activity [14]: 6.2% | Kd [15]: 22 nM | Kd [16]: 45 nM | inhibition (Rattus norvegicus [17]): Dose-dependent effect | Kd [18]: 180 nM | Activity [19]: 3.9% | Activity [20]: 3% | inhibition (Rattus norvegicus [21]): Dose-dependent effect | Activity [22]: 2.9% | Activity [24]: 1.5% | IC50 [1]: > 3000 nM | IC50 [28]: > 10000 nM | IC50 [2]: > 1000 nM | Kd [29]: 460 nM | Activity [30]: 1.9% | fraction unbound at 4 h, 1 µM [31]: 0.002 | Kd [32]: 50 nM | inhibition (Rattus norvegicus [33]): Dose-dependent effect | Kd [34]: 88 nM | half-life [35]: 34.6 h | Kd [37]: 64 nM | Activity [38]: 9.9% | IC50 [3]: 3.3 nM
Structure (SMILES): COc1n[nH]c2ncc(C#Cc3c(F)ccc(NS(=O)(=O)c4cccc(C#N)c4)c3F)cc12
inhibition (INH) (Rattus norvegicus [8]): 3 - 8% | Activity (Rattus norvegicus [13]): 0.95 g | inhibition (Rattus norvegicus [23]): Dose-dependent effect | inhibition (Rattus norvegicus [25]): Dose-dependent effect | inhibition (Rattus norvegicus [26]): Dose-dependent effect | inhibition (Rattus norvegicus [27]): Dose-dependent effect | inhibition (Rattus norvegicus [36]): Dose-dependent effect | inhibition (Rattus norvegicus [39]): Dose-dependent effect
